inhibition, Activity and IC50 data for 21 compounds are collected here from ChEMBL document CHEMBL2434840, “Discovery of 4-amino-2-(thio)phenol derivatives as novel protein kinase and angiogenesis inhibitors for the treatment of cancer: synthesis and biological evaluation. Part II” (Eur J Med Chem, 2013).

For assay [1], the target named is Vascular endothelial growth factor receptor 2 (Homo sapiens) (UniProt P35968). Put plainly: Inhibition of VEGFR2 (unknown origin) phosphorylation at 5 ug/mL by cell-based Western blotting analysis.
Vascular endothelial growth factor receptor 2 (Homo sapiens), sequence (P35968 whole entry): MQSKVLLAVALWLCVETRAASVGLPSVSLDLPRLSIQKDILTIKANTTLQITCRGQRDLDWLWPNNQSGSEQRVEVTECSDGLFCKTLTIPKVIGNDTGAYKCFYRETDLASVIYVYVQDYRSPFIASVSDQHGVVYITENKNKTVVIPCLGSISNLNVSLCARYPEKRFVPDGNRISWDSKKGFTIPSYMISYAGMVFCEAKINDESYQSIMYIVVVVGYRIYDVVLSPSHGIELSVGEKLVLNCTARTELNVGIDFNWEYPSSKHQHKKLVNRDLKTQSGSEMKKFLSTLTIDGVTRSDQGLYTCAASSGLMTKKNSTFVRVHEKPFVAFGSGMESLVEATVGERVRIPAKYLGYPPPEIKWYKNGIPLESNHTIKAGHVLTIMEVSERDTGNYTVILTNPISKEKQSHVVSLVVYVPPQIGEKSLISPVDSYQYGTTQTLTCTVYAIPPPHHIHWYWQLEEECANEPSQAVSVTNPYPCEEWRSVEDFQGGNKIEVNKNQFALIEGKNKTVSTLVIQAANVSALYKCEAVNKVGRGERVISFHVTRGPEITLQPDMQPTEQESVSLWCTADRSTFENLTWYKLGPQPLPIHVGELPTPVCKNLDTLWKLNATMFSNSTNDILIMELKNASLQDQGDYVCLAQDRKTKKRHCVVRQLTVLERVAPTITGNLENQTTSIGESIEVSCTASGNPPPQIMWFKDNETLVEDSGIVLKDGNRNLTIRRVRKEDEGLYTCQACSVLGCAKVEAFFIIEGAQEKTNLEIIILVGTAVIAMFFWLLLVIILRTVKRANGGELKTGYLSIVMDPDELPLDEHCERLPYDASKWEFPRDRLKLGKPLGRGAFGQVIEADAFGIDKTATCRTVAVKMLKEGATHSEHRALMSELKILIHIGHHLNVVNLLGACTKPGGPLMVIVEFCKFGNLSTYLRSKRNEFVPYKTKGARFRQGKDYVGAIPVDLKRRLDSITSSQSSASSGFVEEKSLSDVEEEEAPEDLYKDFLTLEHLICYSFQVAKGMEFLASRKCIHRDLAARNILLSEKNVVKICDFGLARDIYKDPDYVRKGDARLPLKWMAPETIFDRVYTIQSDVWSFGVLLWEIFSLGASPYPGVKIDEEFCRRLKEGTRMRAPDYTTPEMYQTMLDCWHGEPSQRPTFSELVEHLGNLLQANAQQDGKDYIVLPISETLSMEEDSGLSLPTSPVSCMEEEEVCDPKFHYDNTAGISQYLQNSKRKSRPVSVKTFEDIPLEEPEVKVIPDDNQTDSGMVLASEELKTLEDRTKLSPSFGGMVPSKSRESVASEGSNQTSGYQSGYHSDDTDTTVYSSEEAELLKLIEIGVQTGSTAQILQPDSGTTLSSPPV
For assay [2] the target is unchanged. Put plainly: Inhibition of VEGFR2 (unknown origin) phosphorylation at 1 ug/mL by cell-based Western blotting analysis. (In general: In western blotting, separated proteins are transferred to a membrane and probed.)
Assay [3] relates to Thoracic aorta. As to the kind of experiment: Antiangiogenic activity in Sprague-Dawley rat thoracic aorta rings assessed as reduction of microvessel outgrowth at 1 uM treated every other day for 6 days by Matrigel assay. It counts as functional, tissue-based. A digest of the protocol:
(§1)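 Aortas were taken from male Sprague Dawley rats aged 8–10 weeks and cleaned of fibroadipose tissue. 1-mm rings were embedded between two 100 μL Matrigel layers and set 30 min at 37 °C, 5% CO2. Compound, pazopanib or 0.5% DMSO vehicle was added every other day for 6 days. Outgrowth was photographed on day 7 at ×200. Three independent experiments.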

Assay [4] relates to Thoracic aorta. As to the kind of experiment: Antiangiogenic activity in Sprague-Dawley rat thoracic aorta rings assessed as reduction of microvessel outgrowth treated every other day for 6 days by Matrigel assay. It counts as functional, tissue-based. A digest of the protocol: as §1
The subject of assay [5] is HUVEC. Put plainly: Antiangiogenic activity in HUVEC assessed as inhibition of tube formation after 6 hrs by Matrigel assay. It counts as functional, cell-based. The following applies: Homo sapiens. A digest of the protocol: (§2)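 HUVECs seeded at 40,000 cells/well on Matrigel (gelled 30 min, 37 °C, 5% CO2) in M199 with 5% FBS plus compound or 0.5% DMSO vehicle; pazopanib positive control; 6 h at 37 °C, 5% CO2. Tube networks were scored by phase-contrast microscopy and photographed at ×100. Three independent experiments.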

Assay [6] addresses Tyrosine-protein kinase ABL1 (Homo sapiens, UniProt P00519). As to the kind of experiment: Inhibition of ABL (unknown origin) after 30 mins by fluorescence assay.
For assay [7], the target named is T1, RAC-alpha serine/threonine-protein kinase (Homo sapiens, UniProt P31749). Put plainly: Inhibition of AKT (unknown origin) after 30 mins by fluorescence assay.
T1 sequence (P31749 whole entry): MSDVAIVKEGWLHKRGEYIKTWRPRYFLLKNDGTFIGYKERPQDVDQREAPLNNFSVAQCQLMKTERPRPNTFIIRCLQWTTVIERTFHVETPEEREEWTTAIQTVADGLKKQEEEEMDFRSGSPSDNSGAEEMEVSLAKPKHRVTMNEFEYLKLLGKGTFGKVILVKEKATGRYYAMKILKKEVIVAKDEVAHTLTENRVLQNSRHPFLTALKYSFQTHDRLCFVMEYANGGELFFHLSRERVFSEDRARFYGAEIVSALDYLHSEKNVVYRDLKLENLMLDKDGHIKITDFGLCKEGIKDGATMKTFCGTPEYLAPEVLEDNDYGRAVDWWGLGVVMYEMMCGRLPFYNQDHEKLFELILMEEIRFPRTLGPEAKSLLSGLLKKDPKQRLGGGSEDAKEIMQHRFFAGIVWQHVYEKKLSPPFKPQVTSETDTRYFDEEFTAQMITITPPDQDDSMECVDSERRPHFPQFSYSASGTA
The target of assay [8] is T1, RAC-alpha serine/threonine-protein kinase. As to the kind of experiment: Inhibition of AKT (unknown origin) at 10 uM after 30 mins by fluorescence assay relative to control. The essentials: (§3)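 Enzyme plus compound (10 μM screen) or water in Hepes/Tris pH 7.4, EGTA/Tris, MgCl2, DTT and 0.008% Tween 20. Substrate and ATP started the reaction, 30 min at room temperature. EDTA stop, then europium-labelled anti-phospho-PT66 antibody for 60 min and TR-FRET read. Basal wells had no enzyme. Percent inhibition of control activity; staurosporine reference; duplicate.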

The target in assay [9] is ALK tyrosine kinase receptor (Homo sapiens) (UniProt Q9UM73). As to the kind of experiment: Inhibition of ALK (unknown origin) at 10 uM after 30 mins by fluorescence assay relative to control. The essentials: as §3
ALK tyrosine kinase receptor (Homo sapiens), sequence (Q9UM73 19-1620 limits assumed): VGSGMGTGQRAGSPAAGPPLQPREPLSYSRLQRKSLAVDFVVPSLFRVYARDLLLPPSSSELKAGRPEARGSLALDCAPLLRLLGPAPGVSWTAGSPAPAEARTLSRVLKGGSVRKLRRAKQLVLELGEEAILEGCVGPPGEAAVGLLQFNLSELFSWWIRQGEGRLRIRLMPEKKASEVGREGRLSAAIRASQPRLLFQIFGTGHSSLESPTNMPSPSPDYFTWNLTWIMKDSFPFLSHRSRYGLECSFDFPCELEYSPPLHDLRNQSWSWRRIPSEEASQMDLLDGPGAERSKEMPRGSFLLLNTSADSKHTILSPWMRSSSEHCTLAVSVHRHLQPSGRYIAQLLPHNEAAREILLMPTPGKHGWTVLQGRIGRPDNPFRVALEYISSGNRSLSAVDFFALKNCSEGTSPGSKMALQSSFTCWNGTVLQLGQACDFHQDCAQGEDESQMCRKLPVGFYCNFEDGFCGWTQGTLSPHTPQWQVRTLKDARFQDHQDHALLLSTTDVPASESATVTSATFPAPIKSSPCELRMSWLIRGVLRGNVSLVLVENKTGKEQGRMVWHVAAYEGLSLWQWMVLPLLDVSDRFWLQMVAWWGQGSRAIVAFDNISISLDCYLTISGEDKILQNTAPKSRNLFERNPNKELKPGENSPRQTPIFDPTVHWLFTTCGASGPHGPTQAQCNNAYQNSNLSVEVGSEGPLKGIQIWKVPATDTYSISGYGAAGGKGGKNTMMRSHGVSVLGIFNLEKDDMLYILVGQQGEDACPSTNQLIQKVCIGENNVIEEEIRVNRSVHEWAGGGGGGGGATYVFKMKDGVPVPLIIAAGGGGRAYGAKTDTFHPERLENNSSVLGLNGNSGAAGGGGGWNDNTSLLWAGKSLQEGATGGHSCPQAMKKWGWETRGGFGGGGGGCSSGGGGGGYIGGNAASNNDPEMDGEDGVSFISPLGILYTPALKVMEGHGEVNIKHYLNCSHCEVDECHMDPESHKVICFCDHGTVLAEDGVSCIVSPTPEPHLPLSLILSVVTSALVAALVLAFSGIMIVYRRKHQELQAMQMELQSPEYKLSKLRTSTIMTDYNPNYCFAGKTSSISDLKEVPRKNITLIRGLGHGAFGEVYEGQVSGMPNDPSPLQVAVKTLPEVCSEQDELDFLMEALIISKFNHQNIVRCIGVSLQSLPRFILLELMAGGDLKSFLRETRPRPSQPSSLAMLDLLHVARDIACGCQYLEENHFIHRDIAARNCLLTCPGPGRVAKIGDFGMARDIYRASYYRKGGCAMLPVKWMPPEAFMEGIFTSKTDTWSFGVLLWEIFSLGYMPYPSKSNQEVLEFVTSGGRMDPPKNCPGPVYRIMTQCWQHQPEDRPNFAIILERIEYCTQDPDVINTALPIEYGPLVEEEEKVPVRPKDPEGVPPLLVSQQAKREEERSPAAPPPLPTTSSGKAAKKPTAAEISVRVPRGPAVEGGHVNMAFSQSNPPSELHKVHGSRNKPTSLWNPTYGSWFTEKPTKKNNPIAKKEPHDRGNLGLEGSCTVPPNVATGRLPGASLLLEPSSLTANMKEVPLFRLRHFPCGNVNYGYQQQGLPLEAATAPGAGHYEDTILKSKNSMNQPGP
The test system of assay [10] is Thoracic aorta. As to the kind of experiment: Antiangiogenic activity in Sprague-Dawley rat thoracic aorta rings assessed as reduction of microvessel outgrowth at 10 uM treated every other day for 6 days by Matrigel assay. It counts as functional, tissue-based. A digest of the protocol:
as §1

For assay [11], the system named is HUVEC. Put plainly: Antiangiogenic activity in HUVEC assessed as inhibition of tube formation at 10 uM after 6 hrs by Matrigel assay. The following applies: Homo sapiens. It counts as functional, cell-based. A digest of the protocol:
as §2

Assay [12] relates to Thoracic aorta. As to the kind of experiment: Antiangiogenic activity in Sprague-Dawley rat thoracic aorta rings assessed as reduction of microvessel outgrowth at 0.1 uM treated every other day for 6 days by Matrigel assay. It counts as functional, tissue-based. The essentials: as §1
Assay [13] relates to HUVEC. As to the kind of experiment: Antiangiogenic activity in HUVEC assessed as inhibition of tube formation at 0.1 uM after 6 hrs by Matrigel assay. Format: functional, cell-based. The following applies: Homo sapiens. The essentials:
as §2

Calls of active or inactive are those of the source. The rule behind the calls is not given here.

Tyrosine-protein kinase ABL1, sequence (P00519 whole entry): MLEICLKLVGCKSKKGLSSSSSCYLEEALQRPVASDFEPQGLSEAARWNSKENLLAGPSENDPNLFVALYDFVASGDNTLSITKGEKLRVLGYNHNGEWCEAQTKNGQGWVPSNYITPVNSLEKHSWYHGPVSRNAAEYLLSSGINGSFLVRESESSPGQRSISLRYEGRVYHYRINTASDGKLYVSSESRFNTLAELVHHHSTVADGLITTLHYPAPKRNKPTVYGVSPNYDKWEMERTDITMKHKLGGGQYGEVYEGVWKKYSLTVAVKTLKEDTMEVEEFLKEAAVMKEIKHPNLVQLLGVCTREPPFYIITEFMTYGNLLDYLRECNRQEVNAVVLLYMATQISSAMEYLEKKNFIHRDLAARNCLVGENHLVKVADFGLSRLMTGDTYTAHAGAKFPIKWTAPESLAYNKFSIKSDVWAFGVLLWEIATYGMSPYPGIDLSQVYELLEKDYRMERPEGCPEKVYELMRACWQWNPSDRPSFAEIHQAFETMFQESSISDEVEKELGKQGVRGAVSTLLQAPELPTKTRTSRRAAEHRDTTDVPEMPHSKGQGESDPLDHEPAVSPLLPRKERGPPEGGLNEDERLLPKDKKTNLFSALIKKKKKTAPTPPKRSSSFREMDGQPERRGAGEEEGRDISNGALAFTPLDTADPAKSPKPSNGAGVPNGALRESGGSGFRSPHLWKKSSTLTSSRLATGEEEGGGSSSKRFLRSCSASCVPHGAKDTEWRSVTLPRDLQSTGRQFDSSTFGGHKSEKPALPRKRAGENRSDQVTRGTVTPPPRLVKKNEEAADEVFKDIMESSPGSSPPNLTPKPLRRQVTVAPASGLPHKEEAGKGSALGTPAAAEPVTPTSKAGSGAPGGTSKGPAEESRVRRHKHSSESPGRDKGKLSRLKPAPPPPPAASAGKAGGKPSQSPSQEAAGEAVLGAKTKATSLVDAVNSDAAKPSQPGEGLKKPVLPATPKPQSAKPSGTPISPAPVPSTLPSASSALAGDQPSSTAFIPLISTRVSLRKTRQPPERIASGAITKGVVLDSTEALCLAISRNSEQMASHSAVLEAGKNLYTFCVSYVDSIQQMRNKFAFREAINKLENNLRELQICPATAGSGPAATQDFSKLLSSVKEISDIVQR

In general, inhibition refers to the percentage by which the read-out fell short of the control. By IC50 is commonly meant the concentration at which inhibition is half-maximal. With `O=[N+]([O-])c1ccc(S(=O)(=O)Nc2ccc(O)c(Sc3ncn[nH]3)c2)cc1`, the inhibition result (in assay [1]; in [2]; with Thoracic aorta [3]) was “Active” each time. In addition, the Activity result with Thoracic aorta [4] was “Dose-dependent effect”. Further, the inhibition entry is “Dose-dependent effect” in the assay on HUVEC [5], 100% in assay [8] and 49.4% in assay [9]. Also, the IC50 in assay [6] was 1500 nM; in [7], 1260 nM.

`CN[C@@H]1C[C@H]2O[C@@](C)([C@@H]1OC)n1c3ccccc3c3c4c(c5c6ccccc6n2c5c31)C(=O)NC4` yielded an inhibition in [8] of 96.5%.

For the compound `O=C(Nc1ccc(O)c(Sc2ncn[nH]2)c1)c1ccc([N+](=O)[O-])cc1`, the inhibition in assay [8] was determined as 50.7%. Further, the inhibition result in assay [9] was “inactive”.

For the compound `COc1ccc(S(=O)(=O)Nc2ccc(O)c(Sc3nc[nH]n3)c2)cc1`, the inhibition in [8] worked out at 12.1%; in assay [9], 29.5%.

Consider `O=S(=O)(Nc1ccc(O)c(Sc2ncn[nH]2)c1)c1c(Cl)cccc1Cl`, for which the results for the inhibition in assay [8] and in assay [9] were 48.4% and 10.3%, respectively.

On to `Cn1nnnc1Sc1cc(NS(=O)(=O)c2ccc([N+](=O)[O-])cc2)ccc1O`, for which the inhibition in assay [8] amounted to 11.5%. The inhibition entry in assay [9] is “inactive”.

With `O=S(=O)(Nc1ccc(O)c(Sc2ncn[nH]2)c1)c1ccc2ccccc2c1`, the inhibition result in assay [8] and in assay [9] was “inactive” in each case.

On to `O=[N+]([O-])c1ccc(S(=O)(=O)Nc2ccc(O)c(Sc3ncnc4nc[nH]c34)c2)cc1`, for which, in assay [8], the inhibition came out at 37.5%. In assay [9], the inhibition result is “inactive”.

In the case of `Cn1nnnc1Sc1cc(NC(=O)c2ccc([N+](=O)[O-])cc2)ccc1O`, the inhibition in assay [8] worked out at 10.1%. Moreover, in assay [9], the inhibition entry was “inactive”.

`Cc1nnc(Sc2cc(NS(=O)(=O)c3ccc([N+](=O)[O-])cc3)ccc2O)s1`: the inhibition in [8] is 14.2%; in [9] it was 21.8%.

Regarding `CC(C)c1cc(C(C)C)c(S(=O)(=O)Nc2ccc(O)c(Sc3ncn[nH]3)c2)c(C(C)C)c1`, the inhibition came out at 14.5% in [8] and 17.1% in assay [9].

As for `Cc1cc(C)c(S(=O)(=O)Nc2ccc(O)c(Sc3nc[nH]n3)c2)c(C)c1`, the inhibition stood at 19.7% in assay [8] and 18% in assay [9].

Consider `Cc1ccc(S(=O)(=O)Nc2ccc(O)c(Sc3nc[nH]n3)c2)cc1`, for which the inhibition stood at 29.8% in assay [8] and 15.3% in assay [9].

On to `O=S(=O)(Nc1ccc(O)c(Sc2ncn[nH]2)c1)c1ccc(Cl)cc1`, for which the inhibition entry (in [1]; in [2]; in the assay with Thoracic aorta [10]; in the assay with HUVEC [11]; in assay [9]) was “inactive” throughout. This compound returned an inhibition in assay [8] of 56.4%.

`O=S(=O)(Nc1ccc(O)c(Sc2ncn[nH]2)c1)c1cccc2ccccc12`: the values for the inhibition in assay [8] and in assay [9] were 20.4% and 10%, respectively.

As for `Cc1nnc(Sc2cc(NC(=O)c3ccc([N+](=O)[O-])cc3)ccc2O)s1`, the inhibition in assay [8] turned out to be 12.3%; in assay [9] it was 14%.

On to `O=[N+]([O-])c1ccc(S(=O)(=O)Nc2ccc(O)c(Sc3nncs3)c2)cc1`, for which the inhibition in assay [8] came to 14.9%; in assay [9] it was 11.4%.

In the case of `CS(=O)(=O)Nc1ccc(O)c(Sc2ncn[nH]2)c1`, the inhibition in assay [8] came to 14.3%; in assay [9] it was 15.9%.

On to `Cc1ccc(Nc2nccc(N(C)c3ccc4c(C)n(C)nc4c3)n2)cc1S(N)(=O)=O`, for which the inhibition entry (in assay [1]; in [2]; with Thoracic aorta [12]; in the assay with HUVEC [13]) was “Active” throughout.

As for `O=C(Nc1ccc(O)c(Sc2nncs2)c1)c1ccc([N+](=O)[O-])cc1`, the inhibition entry in assay [8] and in assay [9] was “inactive” each time.

Take `O=C(Nc1ccc(O)c(Sc2ncnc3nc[nH]c23)c1)c1ccc([N+](=O)[O-])cc1`: the inhibition result in assay [1] was “Active”. The inhibition result with Thoracic aorta [10] and in the assay on HUVEC [11] was “inactive” throughout. Besides, the results for the inhibition in assay [8] and in [9] were 64.6% and 21.9%, respectively.
